Experimental data: ChEMBL document CHEMBL4130635, “2,4-Diaminoquinazolines as Dual Toll-like Receptor (TLR) 7/8 Modulators for the Treatment of Hepatitis B Virus” (J Med Chem, 2018)
The source made the active and inactive calls. The calls are words filed in the database; no cut-off is given here.

Tests used:
[1] = Stability in human hepatocytes assessed compound turnover at 1 uM after 60 mins; type: ADME, cell-based, Hepatocyte; conditions: read-out: Drug metabolism
[2] = system: Plasma; experiment: Proinflammatory activity in C57BL/6J mouse plasma assessed as IL-1beta levels at 1 mg/kg, po by multiplex assay (reference value: 60 pg/ml); type: functional, organism-based
[3] = system: Liver; experiment: Proinflammatory activity in C57BL/6J mouse liver assessed as TNFalpha levels at 0.3 mg/kg, po by multiplex assay (reference value: 15 pg/g); type: functional
[4] = system: Cynomolgus monkey; experiment: Induction of ISG response in cynomolgus monkey plasma assessed as upregulation of Oas1b mRNA expression at 9 mg/kg, po after 24 hrs by Fluidigm RT-qPCR analysis (reference value: 1); type: functional, Macaca fascicularis
In short: (§1)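 Cynomolgus monkeys, single oral doses of 1, 3, 9 and 30 mg/kg with a planned 2-week wash-out between doses. Systemic ISG (ISG15, Mx1, OAS1) mRNA was measured by Fluidigm RT-qPCR at 1, 2, 4, 8 and 24 h postdose.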

[5] = system: Plasma; experiment: Anti-inflammatory activity in C57BL/6J mouse plasma assessed as IL-10 levels at 10 mg/kg, po by multiplex assay (reference value: 120 pg/ml); type: functional
In short: (§2)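 Single oral gavage in 20% HP-β-CD to healthy C57BL/6 mice, groups of 15 at 0.3, 1, 3, 10 or 30 mg/kg. Three mice per group sacrificed at 0.5, 1, 2, 4 or 7 h. Plasma and liver cytokines by multiplex, maximum level reported, rounded to nearest multiple of 5.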

[6] = system: Cynomolgus monkey; experiment: Proinflammatory activity in cynomolgus monkey plasma assessed as IL-6 levels at 1 mg/kg, po after 24 hrs by Luminex assay (reference value: 80 pg/ml); type: functional, Macaca fascicularis
[7] = Protein binding in mouse plasma fraction at 5 uM after 4.5 hrs LC-MS/MS-based rapid equilibrium dialysis method; type: ADME, cell-free; conditions: read-out: PPB (converted)
[8] = system: Liver; experiment: Proinflammatory activity in C57BL/6J mouse liver assessed as IL-1beta levels at 0.3 mg/kg, po by multiplex assay; type: functional
[9] = Absolute bioavailability in cynomolgus monkey at 1 to 30 mg/kg; type: ADME, organism-based, Macaca fascicularis; conditions: in vivo
[10] = system: Liver; experiment: Effect on cytokine profile in C57BL/6J mouse liver assessed as IFNgamma levels at 3 mg/kg, po by multiplex assay; type: functional; in short: as §2
[11] = system: Cynomolgus monkey; experiment: Induction of ISG response in cynomolgus monkey plasma assessed as upregulation of Oas1b mRNA expression at 30 mg/kg, po after 24 hrs by Fluidigm RT-qPCR analysis (reference value: 1); type: functional, Macaca fascicularis; in short: as §1
[12] = system: Cynomolgus monkey; experiment: Activation of monocytes in cynomolgus monkey plasma assessed as upregulation of MIP1 levels at 9 mg/kg, po after 24 hrs by Luminex assay (reference value: 37 pg/ml); type: functional, Macaca fascicularis
[13] = system: Liver; experiment: Proinflammatory activity in C57BL/6J mouse liver assessed as CXCL-1 levels at 3 mg/kg, po by multiplex assay (reference value: 25 pg/g); type: functional
[14] = system: Plasma; experiment: Induction of IFNalpha levels in C57BL/6J mouse plasma at 0.3 mg/kg, po by ELISA; type: functional, organism-based
[15] = system: Toll-like receptor 7/8 (Homo sapiens); experiment: Agonist activity at TLR7/8 in human PBMCs assessed as decrease in HBeAg levels in human hepatocytes infected with HBV genotype C for 12 days followed by exposure to conditioned supernatant from up to 5 uM compound treated PBMCs measured after 42 days
[16] = Stability in dog hepatocytes assessed compound turnover at 1 uM after 60 mins; type: ADME, cell-based, Canis lupus familiaris, Hepatocyte; conditions: read-out: Drug metabolism
[17] = system: Plasma; experiment: Proinflammatory activity in C57BL/6J mouse plasma assessed as CXCL-1 levels at 0.3 mg/kg, po by multiplex assay (reference value: 230 pg/ml); type: functional
[18] = molecular target: TLR7 and TLR8 (Homo sapiens) (UniProt Q9NYK1+Q9NR97); experiment: Agonist activity at TLR7/8 in human PBMCs co-cultured with primary human hepatocytes infected with HBV genotype C for 12 days assessed as increase in TNFalpha levels up to 5 uM measured after 42 days
[19] = system: Cynomolgus monkey; experiment: Induction of ISG response in cynomolgus monkey plasma assessed as upregulation of Isg15 mRNA expression at 30 mg/kg, po after 24 hrs by Fluidigm RT-qPCR analysis (reference value: 1); type: functional, Macaca fascicularis; in short: as §1
[20] = system: Plasma; experiment: Effect on cytokine profile in C57BL/6J mouse plasma assessed as IL-12p70 levels at 0.3 mg/kg, po by multiplex assay (reference value: 560 pg/ml); type: functional; in short: as §2
[21] = Cmax in C57BL/6J mouse plasma at 30 mg/kg, po by LC-MS analysis; type: ADME, organism-based; design: dose 30 mg/kg, route oral
In short: (§3)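 Healthy C57BL/6 mice, groups of 15, given a single oral dose (0.3, 1, 3, 10 or 30 mg/kg) in 20% HP-β-CD. Blood drawn at 0.5 h. Three mice per group sacrificed at 0.5, 1, 2, 4 or 7 h, and compound in plasma and liver measured by LC−MS. Values rounded to whole numbers.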

[22] = system: Plasma; experiment: Proinflammatory activity in C57BL/6J mouse plasma assessed as TNFalpha levels at 1 mg/kg, po by multiplex assay (reference value: 70 pg/ml); type: functional
[23] = system: Liver; experiment: Proinflammatory activity in C57BL/6J mouse liver assessed as CXCL-1 levels at 10 mg/kg, po by multiplex assay (reference value: 25 pg/g); type: functional
[24] = system: Liver; experiment: Effect on cytokine profile in C57BL/6J mouse liver assessed as IFNgamma levels at 1 mg/kg, po by multiplex assay; type: functional, organism-based; in short: as §2
[25] = system: Plasma; experiment: Proinflammatory activity in C57BL/6J mouse plasma assessed as TNFalpha levels at 3 mg/kg, po by multiplex assay (reference value: 70 pg/ml); type: functional
[26] = Drug uptake in C57BL/6J mouse liver at 30 mg/kg, po by LC-MS analysis; type: ADME, organism-based; conditions: in vivo; in short: as §3
[27] = system: Mus musculus; experiment: Toxicity in C57BL/6J mouse assessed as change in body temperature at 1 to 30 mg/kg, po; type: organism-based; conditions: in vivo
[28] = Tmax in Sprague-Dawley rat plasma at 10 mg/kg, po; type: ADME, organism-based
[29] = system: Cynomolgus monkey; experiment: Induction of IFNalpha levels in cynomolgus monkey plasma at 3 mg/kg, po after 24 hrs by ELISA; type: functional, Macaca fascicularis
In short: (§4)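 Healthy cynomolgus monkeys given single oral doses of 1, 3, 9 and 30 mg/kg, with a 2-week wash-out planned between doses. Systemic cytokine levels in plasma were sampled at 0.5, 1, 2, 4, 9 and 24 h postdose.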

[30] = system: Plasma; experiment: Proinflammatory activity in C57BL/6J mouse plasma assessed as TNFalpha levels at 10 mg/kg, po by multiplex assay (reference value: 70 pg/ml); type: functional
[31] = system: Cynomolgus monkey; experiment: Toxicity in cynomolgus monkey assessed as change in body temperature up to 30 mg/kg, po; type: organism-based, Macaca fascicularis; conditions: in vivo
[32] = system: Cynomolgus monkey; experiment: Activation of monocytes in cynomolgus monkey plasma assessed as upregulation of MIP1 levels at 3 mg/kg, po after 24 hrs by Luminex assay (reference value: 37 pg/ml); type: functional, Macaca fascicularis
[33] = system: Cynomolgus monkey; experiment: Induction of IFNalpha levels in cynomolgus monkey plasma at 9 mg/kg, po after 24 hrs by ELISA; type: functional, Macaca fascicularis; in short: as §4

Sequence of TLR7 and TLR8 (Homo sapiens) (Q9NR97 whole entry, looked up): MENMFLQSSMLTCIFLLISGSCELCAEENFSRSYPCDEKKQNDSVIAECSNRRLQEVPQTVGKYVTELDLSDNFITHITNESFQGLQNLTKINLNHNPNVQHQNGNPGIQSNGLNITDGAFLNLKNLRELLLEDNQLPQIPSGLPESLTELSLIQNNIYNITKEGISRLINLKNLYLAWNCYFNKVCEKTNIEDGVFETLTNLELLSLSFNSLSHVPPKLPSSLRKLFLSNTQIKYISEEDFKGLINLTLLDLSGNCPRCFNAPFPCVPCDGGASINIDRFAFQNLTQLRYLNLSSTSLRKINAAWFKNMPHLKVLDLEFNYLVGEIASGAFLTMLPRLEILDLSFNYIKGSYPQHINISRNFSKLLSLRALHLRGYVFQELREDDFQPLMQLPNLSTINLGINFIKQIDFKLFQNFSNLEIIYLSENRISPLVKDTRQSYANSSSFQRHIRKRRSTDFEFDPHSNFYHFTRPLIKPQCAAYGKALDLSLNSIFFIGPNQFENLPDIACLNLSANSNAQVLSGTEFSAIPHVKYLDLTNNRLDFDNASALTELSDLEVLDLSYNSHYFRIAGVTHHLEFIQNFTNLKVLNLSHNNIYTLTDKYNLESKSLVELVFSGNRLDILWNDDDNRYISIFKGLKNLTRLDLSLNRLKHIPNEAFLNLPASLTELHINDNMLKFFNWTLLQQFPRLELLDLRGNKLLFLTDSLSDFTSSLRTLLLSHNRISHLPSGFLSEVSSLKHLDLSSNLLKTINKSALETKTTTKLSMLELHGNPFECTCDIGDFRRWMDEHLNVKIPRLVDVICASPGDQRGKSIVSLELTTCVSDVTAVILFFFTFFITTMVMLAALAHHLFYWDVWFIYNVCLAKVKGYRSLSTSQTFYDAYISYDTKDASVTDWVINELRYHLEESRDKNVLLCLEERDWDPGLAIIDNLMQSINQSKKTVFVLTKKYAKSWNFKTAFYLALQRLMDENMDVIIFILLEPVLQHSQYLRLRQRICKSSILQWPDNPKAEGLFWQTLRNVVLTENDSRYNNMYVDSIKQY
Sequence of TLR7 and TLR8 (Homo sapiens) (Q9NYK1 whole entry, looked up): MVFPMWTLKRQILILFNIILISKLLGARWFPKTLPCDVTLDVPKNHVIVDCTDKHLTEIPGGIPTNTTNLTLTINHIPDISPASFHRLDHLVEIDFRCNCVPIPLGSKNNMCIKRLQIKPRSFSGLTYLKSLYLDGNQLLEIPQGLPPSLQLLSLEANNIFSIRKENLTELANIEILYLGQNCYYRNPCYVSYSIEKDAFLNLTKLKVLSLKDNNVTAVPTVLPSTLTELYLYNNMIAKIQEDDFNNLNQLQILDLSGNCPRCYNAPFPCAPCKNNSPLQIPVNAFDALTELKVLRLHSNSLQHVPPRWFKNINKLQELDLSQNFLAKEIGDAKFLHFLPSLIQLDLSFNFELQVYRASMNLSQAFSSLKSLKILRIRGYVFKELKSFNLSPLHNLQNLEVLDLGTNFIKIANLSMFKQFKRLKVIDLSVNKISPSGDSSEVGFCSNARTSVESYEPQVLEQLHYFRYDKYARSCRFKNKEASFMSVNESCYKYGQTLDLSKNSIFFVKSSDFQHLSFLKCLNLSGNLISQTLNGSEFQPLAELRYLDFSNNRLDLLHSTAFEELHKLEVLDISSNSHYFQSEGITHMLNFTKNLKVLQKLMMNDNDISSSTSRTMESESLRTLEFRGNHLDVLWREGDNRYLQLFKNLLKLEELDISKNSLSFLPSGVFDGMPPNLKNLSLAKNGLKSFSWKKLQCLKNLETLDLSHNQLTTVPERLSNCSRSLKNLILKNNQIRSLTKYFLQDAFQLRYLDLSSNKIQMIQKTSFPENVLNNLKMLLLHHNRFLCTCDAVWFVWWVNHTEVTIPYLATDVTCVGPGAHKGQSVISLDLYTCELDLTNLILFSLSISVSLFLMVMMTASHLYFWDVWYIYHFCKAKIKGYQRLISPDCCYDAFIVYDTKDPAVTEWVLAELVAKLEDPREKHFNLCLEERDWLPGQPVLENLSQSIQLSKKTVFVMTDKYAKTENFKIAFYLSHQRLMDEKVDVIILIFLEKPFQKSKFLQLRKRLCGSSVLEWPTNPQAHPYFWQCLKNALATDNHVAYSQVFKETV

## CCC[C@@H](CCO)Nc1nc(N)nc2c(F)cccc12
[1]
  metabolised at 1 h, 1 µM: 35%
[2]
  Activity: Below limit of detection
[3]
  Activity: 1945 pg/g
[4]
  fold change (FC): 260
[5]
  Activity: 29450 pg/mL
[6]
  Activity: 75 pg/mL
[7]
  fraction unbound at 4.5 h, 5 µM: 0.4
[8]
  Activity: 9765 pg/g
[9]
  bioavailability: < 11%
[10]
  Activity: 150 pg/g
[11]
  fold change (FC): 235
[12]
  Activity: 310 pg/mL
[13]
  Activity: 35575 pg/g
[14]
  Activity: Below limit of detection
[15]
  Activity: Dose-dependent effect
[16]
  metabolised at 1 h, 1 µM: 77%
[17]
  Activity: 2180 pg/mL
[18]
  Activity: Active
[19]
  fold change (FC): 285
[20]
  Activity: 470 pg/mL
[21]
  Cmax: 813 ng/mL
[22]
  Activity: 335 pg/mL
[23]
  Activity: 48485 pg/g
[24]
  Activity: Below limit of detection
[25]
  Activity: 1665 pg/mL
[26]
  Drug uptake: 462 ng/g
[27]
  Activity: Non-Toxic
[28]
  Tmax: 30 min
[29]
  Activity: >51200 pg/mL
[30]
  Activity: >10000 pg/mL
[31]
  Activity: Non-Toxic
[32]
  Activity: 85 pg/mL
[33]
  Activity: >51200 pg/mL
